{"source": "ChEMBL document CHEMBL1255483", "about": "“Intra- and extracellular activities of dicloxacillin against Staphylococcus aureus in vivo and in vitro” (Antimicrob Agents Chemother, 2010)", "key": {"[1]": {"assay": "Ratio of fAUC (24 hrs) in NMRI mouse at 340 mg/kg administered every 24 hrs to MIC for Staphylococcus aureus E19977"}, "[2]": {"assay": "fT>MIC in Staphylococcus aureus E19977 infected NMRI mouse at 240 mg/kg administered every 6 hrs", "assay_type": "functional", "how_it_was_run": "(§1)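 Calculated percentage of 24 h at steady state that free plasma DCX exceeds the strain MIC (microdilution, pH 7.4). Concentrations were simulated from single subcutaneous dose plasma curves in NMRI mice (S. lutea bioassay), adjusted with a square-root model of concentration-dependent free fraction from ultrafiltration. The regimen was dosed subcutaneously in mice infected intraperitoneally with 10^7.4 CFU, and peritoneal CFU were read after 24 h of therapy.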"}, "[3]": {"assay": "fT>MIC in Staphylococcus aureus E19977 infected NMRI mouse at 400 mg/kg administered every 12 hrs", "assay_type": "functional", "how_it_was_run": "as §1"}, "Staphylococcus aureus [4]": {"tested_on": "Staphylococcus aureus", "assay": "Bactericidal activity against Staphylococcus aureus E19977 assessed as log reduction in bacterial count at 10 times MIC after 5 hrs by time-kill assay", "assay_type": "functional", "how_it_was_run": "(§2)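 Broth time-kill: MSSA at 10⁶ CFU/ml exposed to a wide range of dicloxacillin concentrations. CFU counted after 5 and 24 h and expressed as change in log₁₀ CFU/ml from time zero. Multiples refer to the MIC by CLSI microdilution at pH 7.4. n = 3.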"}, "Staphylococcus aureus [5]": {"tested_on": "Staphylococcus aureus", "assay": "Antimicrobial activity against Staphylococcus aureus ATCC 25923 infected in human THP-1 cells after 24 hrs", "assay_type": "functional, organism-based", "details": "ATCC 25923, THP-1, 24 h", "how_it_was_run": "(§3)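 Human THP-1 macrophages were infected with opsonized S. aureus at 4 bacteria per macrophage for 45 min. Non-phagocytized bacteria were removed by washing and a brief incubation in PBS with gentamicin 50 mg/liter. Cells were then incubated up to 24 h with DCX over a wide range of extracellular concentrations. The read-out was Δlog CFU per mg cell protein versus time zero (n = 3), with sigmoidal fitting and Cstatic by interpolation.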"}, "Mus musculus [6]": {"species_on_record": "Mus musculus", "assay": "Protein binding in NMRI mouse infected with Staphylococcus aureus E19977 at 90 mg/l by ultrafiltration", "assay_type": "ADME, organism-based", "details": "in vivo", "how_it_was_run": "(§4)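 Plasma binding was measured by ultrafiltration. EDTA blood from healthy mice, or from NMRI mice infected intraperitoneally for 6 h with E19977, was spiked with DCX at 10–400 mg/liter, with PBS controls. Samples were held 1 h at 37°C, then centrifuged through 30-kDa filters at 3,000 × g for 8 min at 37°C. Total and filtrate drug were measured by S. lutea bioassay.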"}, "[7]": {"assay": "Cmax in NMRI mouse at 30 mg/kg, sc", "assay_type": "ADME, organism-based", "set-up": "dose 30 mg/kg, route subcutaneous", "details": "in vivo", "how_it_was_run": "(§5)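 Single subcutaneous dicloxacillin doses were given to NMRI mice. EDTA plasma was assayed by microbiological bioassay with S. lutea ATCC 9391 (detection limit 1.5 mg/liter, linear to 100 mg/liter, CV ~5%). Cmax was obtained by noncompartmental analysis.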"}, "[8]": {"assay": "Cmax in NMRI mouse at 1200 mg/kg, sc", "assay_type": "ADME, organism-based", "set-up": "dose 1200 mg/kg, route subcutaneous", "details": "in vivo"}, "[9]": {"assay": "fT>MIC in Staphylococcus aureus E19977 infected NMRI mouse at 76 mg/kg administered every 2 hrs", "assay_type": "functional", "how_it_was_run": "as §1"}, "Staphylococcus aureus [10]": {"tested_on": "Staphylococcus aureus", "assay": "Bacteriostatic activity against Staphylococcus aureus ATCC 25923 infected in human THP-1 cells at compound MIC after 24 hrs", "assay_type": "functional, organism-based", "how_it_was_run": "as §3"}, "[11]": {"assay": "AUC (24 hrs) in NMRI mouse at 1200 mg/kg, sc", "assay_type": "ADME, organism-based", "set-up": "time < 24 hr, dose 1200 mg/kg, route subcutaneous", "details": "plasma"}, "Staphylococcus aureus [12]": {"tested_on": "Staphylococcus aureus", "assay": "Bactericidal activity against Staphylococcus aureus ATCC 25923 assessed as log reduction in bacterial count at 10 times MIC after 5 hrs by time-kill assay", "assay_type": "functional", "how_it_was_run": "as §2"}, "Staphylococcus aureus [13]": {"tested_on": "Staphylococcus aureus", "assay": "Bactericidal activity against Staphylococcus aureus E19977 assessed as log reduction in bacterial count at 10 times MIC after 24 hrs by time-kill assay", "assay_type": "functional", "how_it_was_run": "as §2"}, "Staphylococcus aureus [14]": {"tested_on": "Staphylococcus aureus", "assay": "Antimicrobial activity against Staphylococcus aureus E19977 by broth microdilution method at pH 7.4"}, "[15]": {"assay": "Cmax in NMRI mouse at 60 mg/kg, sc", "assay_type": "ADME, organism-based", "set-up": "dose 60 mg/kg, route subcutaneous", "details": "in vivo", "how_it_was_run": "as §5"}, "Staphylococcus aureus [16]": {"tested_on": "Staphylococcus aureus", "assay": "Bacteriostatic activity against Staphylococcus aureus E19977 at MIC between 5 to 24 hrs", "assay_type": "functional, organism-based", "how_it_was_run": "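Extracellular broth time- and concentration-kill test. The inoculum was ~10⁶ CFU/ml, exposed to a wide range of DCX concentrations, with CFU counted after 5 and 24 h. The read-out was Δlog CFU/ml versus time zero (mean ± SD, n = 3). A sigmoidal fit with slope 1 gave Emax and EC50. Cstatic was read by graphical interpolation as the concentration giving no change from the inoculum.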"}, "[17]": {"assay": "fT>MIC in Staphylococcus aureus E19977 infected NMRI mouse at 80 mg/kg administered every 8 hrs", "assay_type": "functional", "how_it_was_run": "as §1"}, "Mus musculus [18]": {"species_on_record": "Mus musculus", "assay": "Protein binding in NMRI mouse at 10 mg/l by ultrafiltration", "assay_type": "ADME, organism-based", "details": "in vivo", "how_it_was_run": "as §4"}, "[19]": {"assay": "Ratio of fCmax in NMRI mouse at 120 mg/kg administered every 6 hrs to MIC for Staphylococcus aureus E19977", "assay_type": "functional", "how_it_was_run": "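Free Cmax/MIC was modelled, not measured. Single-dose subcutaneous plasma curves from NMRI mice were projected to the multiple-dose regimens. Free fraction came from a square-root fit of unbound fraction versus total concentration. Binding was measured by ultrafiltration of mouse plasma spiked with 10–400 mg/liter and held 1 h at 37°C. MIC was for strain E19977.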"}, "[20]": {"assay": "Ratio of fAUC (24 hrs) in NMRI mouse at 30 mg/kg administered every 2 hrs to MIC for Staphylococcus aureus E19977", "assay_type": "functional", "how_it_was_run": "(§6)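 Modeled free AUC over 24 h divided by the MIC, not measured directly. Single subcutaneous DCX doses were given to NMRI mice, and plasma was assayed by S. lutea bioassay. Noncompartmental analysis used trapezoidal mean points plus a fitted monoexponential extrapolated to 24 h. Free fraction came from a square-root fit to plasma ultrafiltration binding (10–400 mg/liter spike, 1 h, 37°C). The MIC was measured by broth microdilution at pH 7.4.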"}, "Staphylococcus aureus [21]": {"tested_on": "Staphylococcus aureus", "assay": "Bacteriostatic activity against Staphylococcus aureus ATCC 25923 infected in human THP-1 cells after 24 hrs", "assay_type": "functional", "how_it_was_run": "as §3"}, "[22]": {"assay": "AUC (24 hrs) in NMRI mouse at 60 mg/kg, sc", "assay_type": "ADME, organism-based", "set-up": "time < 24 hr, dose 60 mg/kg, route subcutaneous", "details": "plasma", "how_it_was_run": "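Single subcutaneous DCX doses given to NMRI mice. Blood was collected into EDTA tubes, and plasma drug was assayed by microbiological bioassay with S. lutea ATCC 9391 (detection limit 1.5 mg/liter, linear to 100 mg/liter). Values came from noncompartmental analysis. Terminal half-life was fitted monoexponentially to the last four time points. AUC24 combined the trapezoidal rule over mean points with exact integration of the fitted curve extrapolated to 24 h.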"}, "Mus musculus [23]": {"species_on_record": "Mus musculus", "assay": "Protein binding in NMRI mouse at 30 mg/l by ultrafiltration", "assay_type": "ADME, organism-based", "details": "in vivo", "how_it_was_run": "as §4"}, "[24]": {"assay": "fT>MIC in Staphylococcus aureus E19977 infected NMRI mouse at 340 mg/kg administered every 24 hrs"}, "[25]": {"assay": "Ratio of fAUC (24 hrs) in NMRI mouse at 240 mg/kg administered every 6 hrs to MIC for Staphylococcus aureus E19977", "assay_type": "functional", "how_it_was_run": "as §6"}, "[26]": {"assay": "fT>MIC in Staphylococcus aureus E19977 infected NMRI mouse at 80 mg/kg administered every 3 hrs"}, "Staphylococcus aureus [27]": {"tested_on": "Staphylococcus aureus", "assay": "Bactericidal activity against Staphylococcus aureus E19977 infected in human THP-1 cells assessed as log change in bacterial count after 24 hrs", "assay_type": "functional", "how_it_was_run": "as §3"}}, "note": "Activity calls are given as the source filed them. The rule behind the calls is not given here.", "data": [{"smiles": "Cc1onc(-c2c(Cl)cccc2Cl)c1C(=O)N[C@@H]1C(=O)N2[C@@H]1SC(C)(C)[C@@H]2C(=O)O", "note": "[DICLOXACILLIN]", "values": [{"measurement": "fAUC/MIC", "setting": "[1]", "value": 259.37, "unit": "h"}, {"measurement": "fT>MIC", "setting": "[2]", "value": 65.28, "unit": "%"}, {"measurement": "fT>MIC", "setting": "[3]", "value": 35.97, "unit": "%"}, {"measurement": "FC", "setting": "Staphylococcus aureus [4]", "value": "<1"}, {"measurement": "EC50", "setting": "Staphylococcus aureus [5]", "value": 0.04, "unit": "µg/mL"}, {"measurement": "Activity", "setting": "Mus musculus [6]", "value": 85.6, "unit": "%"}, {"measurement": "Cmax", "setting": "[7]", "value": 36, "unit": "µg/mL"}, {"measurement": "Cmax", "setting": "[8]", "value": 222, "unit": "µg/mL"}, {"measurement": "fT>MIC", "setting": "[9]", "value": 100, "unit": "%"}, {"measurement": "Activity", "setting": "Staphylococcus aureus [10]", "value": "Active"}, {"measurement": "AUC at 24 h", "setting": "[11]", "value": 190, "unit": "µg·h/mL"}, {"measurement": "FC", "setting": "Staphylococcus aureus [12]", "value": "<1"}, {"measurement": "FC", "setting": "Staphylococcus aureus [13]", "value": 3}, {"measurement": "MIC", "setting": "Staphylococcus aureus [14]", "value": 0.5, "unit": "µg/mL"}, {"measurement": "Cmax", "setting": "[15]", "value": 90.1, "unit": "µg/mL"}, {"measurement": "Activity", "setting": "Staphylococcus aureus [16]", "value": "Active"}, {"measurement": "fT>MIC", "setting": "[17]", "value": 25, "unit": "%"}, {"measurement": "Activity", "setting": "Mus musculus [18]", "value": 93.9, "unit": "%"}, {"measurement": "Ratio", "setting": "[19]", "value": 61.6}, {"measurement": "fAUC/MIC", "setting": "[20]", "value": 39.32, "unit": "h"}, {"measurement": "Activity", "setting": "Staphylococcus aureus [21]", "value": 0.11, "unit": "mg/L"}, {"measurement": "AUC at 24 h", "setting": "[22]", "value": 70.4, "unit": "µg·h/mL"}, {"measurement": "Activity", "setting": "Mus musculus [23]", "value": 91.5, "unit": "%"}, {"measurement": "fT>MIC", "setting": "[24]", "value": 17.78, "unit": "%"}, {"measurement": "fAUC/MIC", "setting": "[25]", "value": 572.83, "unit": "h"}, {"measurement": "fT>MIC", "setting": "[26]", "value": 66.67, "unit": "%"}, {"measurement": "Emax", "setting": "Staphylococcus aureus [27]", "value": -1.01, "unit": "deltalog10CFU/ml"}]}]}
